Structures are written as SMILES. The source made the active and inactive calls. The calls are words filed in the database; no cut-off is given here.

We go through five compounds from ChEMBL document CHEMBL1212810, “Carbon metabolism-mediated myogenic differentiation” (Nat Chem Biol, 2010).

Type in all cases: functional, cell-based
For assay [1], the system named is C2C12. Description: Induction of cell differentiation in mouse C2C12 cells assessed as myosin heavy chain expression at 1 uM. The method, boiled down: (§1)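 Mouse C2C12 myoblasts were treated with statin. Differentiation was read as myosin heavy chain expression by immunofluorescence.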
The subject of assay [2] is C2C12. Description: Induction of cell differentiation in mouse C2C12 cells assessed as myosin heavy chain expression at 10 uM in presence of 250 uM cholesterol.
The test system of assay [3] is C2C12. Description: Induction of cell differentiation in mouse C2C12 cells assessed as myosin heavy chain expression at 5 uM. The procedure, abridged: as §1
In assay [4] the test system is C2C12. Description: Induction of cell differentiation in mouse C2C12 cells assessed as myosin heavy chain expression at 10 uM. The procedure, abridged: as §1
The subject of assay [5] is C2C12. Description: Inhibition of shATP citrate lyase-induced cell differentiation in mouse C2C12 assessed as myosin heavy chain expression at 100 nM.
The subject of assay [6] is C2C12. Description: Inhibition of serum withdrawal-induced cell differentiation in mouse C2C12 cells assessed as myosin heavy chain expression.
For assay [7], the system named is RD. Description: Induction of cell differentiation of human RD cells assessed as troponin expression after 4 days by immunofluorescence method. The method, boiled down:
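Human RD embryonal rhabdomyosarcoma cells were treated in normal growth medium for four days, then scored for differentiation.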

The test system of assay [8] is RD. Description: Inhibition of anchorage-independent growth in human RD cells at 10 uM. The procedure, abridged:
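Human RD embryonal rhabdomyosarcoma cells were treated and scored for anchorage-independent growth on soft agar.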

With `CC(C)c1c(C(=O)Nc2ccccc2)c(-c2ccccc2)c(-c2ccc(F)cc2)n1CC[C@@H](O)C[C@@H](O)CC(=O)O`, the result with C2C12 [1] was Active.

`CC[C@H](C)C(=O)O[C@H]1C[C@H](O)C=C2C=C[C@H](C)[C@H](CC[C@@H](O)C[C@@H](O)CC(=O)O)[C@H]21`: the outcome in the assay with C2C12 [2], in the assay with C2C12 [3] and in the assay on C2C12 [4] was Active.

In the case of `CC(/C=C/C(=O)NO)=C\[C@@H](C)C(=O)c1ccc(N(C)C)cc1`, the inhibition result in the assay with C2C12 [5] was “Active”.

Consider `CC(C)CCC[C@@H](C)[C@H]1CC[C@H]2[C@@H]3CC=C4C[C@@H](O)CC[C@]4(C)[C@H]3CC[C@]12C`, for which, in the assay with C2C12 [6], the inhibition entry was “Active”.

For the compound `CC(C)n1c(/C=C/C(O)CC(O)CC(=O)O)c(-c2ccc(F)cc2)c2ccccc21` (centres undefined), the outcome in the assay with RD [7] and in the assay on C2C12 [1] was Active. Besides, the inhibition result in the assay on RD [8] was “Active”.
